A selection: hits, their analogues and other compounds. The true share with any hit is near 3.7%.
HCV core dimer = inhibitors of HCV core protein dimerization, primary screen, biochemical, TR-FRET, high-throughput; TR-FRET GST/Flag-core106 dimerization, 1536-well; inhibition, % at 5 µM; 300,000 tested, 0.33% active;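 active = inhibition above the mean of all tested compounds plus 3 SD, set per screening campaign, cut at about 45% in these data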
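System: GST-tagged and Flag-tagged HCV core protein residues 1-106 / Input: core106 proteins, GST 13.5 nM and Flag 17 nM / Buffer or medium: KF-containing HEPES buffer, pH 7.45, DTT, CHAPS, BSA / Probe or stimulus: Eu-anti-GST and XL665-anti-Flag labelled anti-tag antibodies / Schedule: 4 h, 22.5 °C incubation / Technique: TR-FRET 671 and 617 nm emission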
TAAR1 antagonist = human TAAR1 antagonists, primary screen, Fluo-8 calcium fluorescence, CHO RD-HGA16 cells; Trace amine-associated receptor 1 (Homo sapiens), Q96RJ0; antagonist; inhibition, % at 3 µM; 360,000 tested, 1.5% active; AID 624466, 2012;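 active = inhibition above a per-plate cutoff, the mean inhibition of test compounds on that plate plus 3 SD, cut at about 49% in these data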;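 note: 0% = DMSO plus EC80 beta-PEA response and 100% = DMSO alone without agonist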
Target sequence (Q96RJ0 whole entry, looked up): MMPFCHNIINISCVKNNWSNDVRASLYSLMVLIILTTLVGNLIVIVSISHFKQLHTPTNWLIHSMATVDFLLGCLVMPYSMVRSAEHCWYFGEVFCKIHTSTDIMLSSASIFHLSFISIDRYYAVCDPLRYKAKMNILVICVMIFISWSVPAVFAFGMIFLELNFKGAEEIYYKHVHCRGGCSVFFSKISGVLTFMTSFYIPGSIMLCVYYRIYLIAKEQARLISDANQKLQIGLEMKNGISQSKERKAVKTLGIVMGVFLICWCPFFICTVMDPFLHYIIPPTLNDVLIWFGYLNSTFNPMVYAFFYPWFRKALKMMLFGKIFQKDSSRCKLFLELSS
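System: RD-HGA16 CHO cells with stable hTAAR1 and Gα16 | Probe or stimulus: EC80 β-phenethylamine stimulus | Dosing: 3 µM, single point | Times: Dye loading 75 min at 37 °C, then 30 min room temperature | Measured by: Fluo-8 calcium-sensitive fluorescence | Read-out basis: % inhibition of agonist calcium response | Replicates: n of 1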
HCV NS3 hel inh = inhibitors of HCV NS3 helicase, primary screen, biochemical, Cy5 molecular beacon fluorescence | Hepatitis C virus NS3 helicase | NS3 helicase DNA unwinding | inhibition, % at 10.9 µM | 290,000 tested, 0.56% active;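 active = inhibition above the mean of all tested compounds plus 3 SD, set per campaign, cut at about 35% in these data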;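 note: 0% = DMSO wells and 100% = thioflavine S control wells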
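System: HCV NS3 helicase fragment; control set: DMSO and thioflavine S; technique: Cy5 fluorescence at 0 and 60 min, beacon hairpin quenching; reagent: beacon DNA duplex substrate plus ATP; replicates: singlicate; schedule: 1 h reaction at 25 °C, ATP-initiated; medium: MOPS buffer pH 6.5 with MgCl2, DTT, Tween20, BSA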
TAAR1 ag = human TAAR1 agonists, primary screen, Fluo-8 calcium fluorescence, CHO RD-HGA16 cells; Trace amine-associated receptor 1 (Homo sapiens), Q96RJ0; vehicle wells 0%, saturating PEA agonist 100%; activation, % at 3 µM; 360,000 tested, 0.99% active;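 active = activation above the mean activation of all test compounds in the run plus 3 SD, cut at about 38% in these data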
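test system = CHO RD-HGA16 cells carrying human TAAR1 plus Gα16 | schedule = 17-24 h seeding, 75 min 37 °C dye, 30 min RT | compound dosing = 3 µM single concentration | control set = DMSO and PEA EC100 | replicates = n 1 | signal = Fluo-8 fluorescence, 5 s baseline then 140 s kinetic read | measure = percent activation vs PEA EC100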
rCAG binder = binders of r(CAG) RNA repeats, primary screen, biochemical, fluorescence; AID 651821, 2012; inhibition, % at 3 µM; r(CAG) RNA repeat, TO-PRO-1 dye displacement fluorescence; 370,000 tested, 1.3% active;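 active = inhibition above the plate cutoff, the mean of all test compounds on that plate plus 3 SD, cut at about 35% in these data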;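 note: 0% = DMSO alone and 100% = 100 µM mitoxantrone as full dye displacement; higher means more dye released from RNA so lower well fluorescence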
TAAR1 ag confirm = human TAAR1 agonists, retest of hits, confirmation, Fluo-8 calcium fluorescence, CHO RD-HGA16 cells. shares compounds with TAAR1 ag. AID 651783, 2012. activation, % at 3 µM. 2,400 tested, 82% active. scaled: DMSO 0%, maximal phenethylamine 100%;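 active = activation above a cutoff set at the run's mean compound activation plus 3 SD, cut at about 39% in these data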
Ga16 ag counter = nonselective calcium mobilization agonists, CHO-Ga16 cells, counter-screen for hTAAR1 agonist project, cell-based, fluorescence, CHO-Ga16 parental line. activation, % at 3 µM. AID 651787, 2012. Fluo-8 calcium fluorescence; normalized to maximal ATP response, DMSO zero. shares compounds with TAAR1 ag. 2,400 tested, 50% active;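 active = activation above the run cutoff, the mean activation over all tested wells plus 3 SD, cut at about 12% in these data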;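 note: 0% = DMSO wells and 100% = maximal ATP response on the peak over basal ratio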
TAAR1 desensitize = TAAR1 desensitization by agonist hits, confirmation, counter-screen for TAAR1 agonist project, cell-based, fluorescence, tachyphylaxis | shares compounds with TAAR1 ag | CHO RD-HGA16 hTAAR1, Fluo-8 calcium, beta-PEA response inhibition | inhibition, % at 3 µM | 2,400 tested, 46% active;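 active = inhibition above the run cutoff, the mean inhibition of all test compounds plus 3 SD, cut at about 49% in these data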;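 note: beta-PEA stimulus applied at its EC80; loss of beta-PEA calcium signal after compound pretreatment read as receptor desensitization; 0% = DMSO with beta-PEA at EC80 and 100% = DMSO alone without agonist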
Ga16 antag count = inhibition of ATP-evoked calcium response in CHO-Ga16 cells, counter-screen for TAAR1 agonist project, cell-based, fluorescence; CHO-Ga16 ATP-induced calcium, Fluo-8 fluorescence; inhibition, % at 3 µM; shares compounds with TAAR1 ag; AID 651952, 2012; 2,400 tested, 39% active;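 active = inhibition above the plate's mean compound inhibition plus 3 SD, computed per plate, cut at about 22% in these data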;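 note: 0% = EC80 ATP with DMSO and 100% = DMSO wells without ATP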
* = called active by the depositor; i = inactive; / = no result shown.

SMILES	HCV core dimer	TAAR1 antagonist	HCV NS3 hel inh	TAAR1 ag	rCAG binder	TAAR1 ag confirm	Ga16 ag counter	TAAR1 desensitize	Ga16 antag count
COC(=O)C1CN(C2CCCC2)CCS(=O)(=O)N1Cc1ccc(C(F)(F)F)cc1 (configuration not stated)	/	/	/	/	-2	/	/	/	/
O=C(Nc1ccc(F)cc1)Nc1ccc(Oc2ncnc3cc(Cl)ccc23)nc1	4	29	-12	56*	-1	75*	1	81*	6
COc1cc(C(NC(=O)C(F)(F)F)C2CCCC=C2c2ccccc2)cc(OC)c1OC (configuration not stated)	/	/	/	/	4	/	/	/	/
CSc1ncnc2c1ncn2CCCNCCc1ccccn1	/	-4	/	69*	3	82*	4	19	4
O=C(Cn1nnc(N2CCCC2)n1)N/N=C/c1ccc(Cl)cc1	-4	-4	-5	58*	0	85*	5	28	2
C[C@@H](C(=O)NCCc1ccccc1F)N1C(=O)N2CCc3c([nH]c4ccccc34)[C@@]2(C)C1=O	-2	34	-11	59*	-6	73*	4	46	21
CCc1nc2ccc(C(=O)Nc3ccc(OC)c(OC)c3)cn2c1N(C)CCC(C)C	/	6	/	82*	0	99*	68*	38	9
O=C(NCC1CCN(C(=O)C(=O)c2cccs2)CC1)c1ccc2c(c1)CCO2	/	0	/	1	1	/	/	/	/
O=C(NCc1cccnc1)c1ccc(NC(=O)c2ccc(Br)cc2)cc1	2	4	-5	57*	3	58*	8	28	18
COC(=O)C[C@H]1CC[C@@H]2[C@H](COc3ccc(NC(=O)c4ccccc4OC)cc3C(=O)N2C)O1	/	/	/	/	-1	/	/	/	/
CCN1CCN(c2ccc(NC(=O)CCc3c(C)nc4c(-c5ccccc5)c(C)nn4c3C)cc2)CC1	5	/	-37	/	5	/	8	/	6
CC1CCc2c(sc(NC(=O)c3ccco3)c2C(=O)O)C1 (configuration not stated)	2	-11	29	-6	16	/	/	/	/
CCOC(=O)C1=C(C)N=c2s/c(=C\c3ccc(OC(C)=O)c(OCC)c3)c(=O)n2C1/C=C/c1ccccc1 (configuration not stated)	21	-2	5	6	3	/	/	/	/
Cc1cccc(COCC(CC(C)C)N2CCN(C(=O)c3ccc(C(F)(F)F)cc3)CCC2=O)c1 (configuration not stated)	11	-4	-5	2	-10	/	/	/	/
C=CCN=C1NC(c2ccccc2)C(C(=O)OC)=C(C)N1Cc1cccc(C(F)(F)F)c1 (configuration not stated)	/	87*	/	116*	6	92*	61*	81*	67*
O=C(NCC1CCCO1)c1ccc(NC(=O)c2ccc(Br)cc2)cc1 (configuration not stated)	-4	-31	/	78*	-2	95*	8	71*	7
CCCC(C)C(=O)Nc1ccc(S(=O)(=O)N2CCCC2)cc1 (configuration not stated)	-9	1	8	5	1	/	/	/	/
O=C(c1ccccc1)c1ccc(OCC(O)CNCc2ccc(F)cc2)cc1 (configuration not stated)	/	13	-58	48*	-5	48*	19*	20	24*
CC(/C=N/NC(=O)CSc1nnc(SCc2ccc(C)cc2)s1)=C\c1ccco1	/	/	/	/	11	/	/	/	/
O=C(N[C@H](C(=O)N1CCC[C@H]1C(=O)NCc1ccccc1)c1ccccc1)c1ccccc1	/	-14	/	1	-2	/	/	/	/
O=C(CNS(=O)(=O)c1ccc(F)c(Cl)c1)NCCc1ccccc1	7	-26	-7	45*	-1	65*	8	13	-1
CCCCc1nn2c(N)c(/C=C3\C=Nc4ccccc43)c(=O)nc2s1	7	-17	1	0	7	/	/	/	/
Cc1nn(-c2ccccc2)c2sc(C(=O)N3CCC4(CC3)OCCO4)cc12	/	/	/	/	0	/	/	/	/
CCOc1cc(CCNC(=O)c2cc3ccsc3n2C)ccc1OC	/	/	/	/	1	/	/	/	/
COc1ccc(S[C@]2(C(=O)N3CCN(c4ncccn4)CC3)CC(=O)N(c3ccc(Cl)cc3)[C@@H]2c2ccc(OC)cc2)cc1	/	/	/	/	11	/	/	/	/
SMILES	HCV core dimer	TAAR1 antagonist	HCV NS3 hel inh	TAAR1 ag	rCAG binder	TAAR1 ag confirm	Ga16 ag counter	TAAR1 desensitize	Ga16 antag count
O=S1(=O)c2c(cccc2N2CCC[C@H]2CO)O[C@H]2CCN1C2	/	/	/	/	4	/	/	/	/
CN(C[C@@H](CC1CCCCC1)N(C[C@H](Cc1ccccc1)N(CCc1ccccc1)N=O)N=O)N=O	13	7	3	60*	7	94*	2	36	-4
COCCCN1C(=O)[C@H](CC(=O)N2CCN(C(=O)c3ccco3)CC2)[C@]2(C(=O)OC)CCCCC=C12	/	/	/	/	3	/	/	/	/
O=C(Nc1ccc(F)c(Cl)c1)Nc1ccc(Cl)cn1	5	28	-2	7	1	/	/	/	/
O=C(O)C1C2CCC(C2)C1C(=O)NCCC1=CCCCC1 (configuration not stated)	2	85*	6	80*	0	94*	4	77*	0
CC(c1ccccc1C(O)(c1ccccc1)c1ccccc1)N(C)C (configuration not stated)	-5	74*	-46	114*	-2	113*	70*	98*	63*
CC(=O)Nc1sc(N/N=C/c2ccccc2)nc1-c1ccc(C)cc1	-12	31	-3	-2	5	/	/	/	/
CN(C[C@H](Cc1ccccc1)N(C[C@H](CC1CCCCC1)N(CCc1ccccc1)N=O)N=O)N=O	18	3	5	15	5	/	/	/	/
O=c1[nH]ncc(N/N=C\c2cccs2)c1Cl	-3	/	-3	/	-3	/	3	/	7
COC(=O)[C@]12C[C@H](CC(=O)N3CCN(C(=O)c4ccco4)CC3)C(=O)N(Cc3cccc4ccccc34)C1=C[C@H](C(C)(C)C)O[C@@H]2C	/	/	/	/	8	/	/	/	/
COc1ccc(OC)c(S(=O)(=O)Nc2ccc(C(=O)Nc3cc(C)on3)cc2)c1	/	/	/	/	5	/	/	/	/
